Only a selection was taken, and hits are over-represented in it overall.
IDH1 mut inh: blocks human IDH1 R132H reductase activity | AID 624101 | diaphorase/resazurin fluorescence, 60 min | O75874 | inhibition, % at 10 µM | actives 0.18% (n = 70,000); in the data active = inhibition above about 34%; inconclusive = no clear call, values can overlap the other calls; inactive = below about 11%
Target sequence (O75874 whole entry R132H): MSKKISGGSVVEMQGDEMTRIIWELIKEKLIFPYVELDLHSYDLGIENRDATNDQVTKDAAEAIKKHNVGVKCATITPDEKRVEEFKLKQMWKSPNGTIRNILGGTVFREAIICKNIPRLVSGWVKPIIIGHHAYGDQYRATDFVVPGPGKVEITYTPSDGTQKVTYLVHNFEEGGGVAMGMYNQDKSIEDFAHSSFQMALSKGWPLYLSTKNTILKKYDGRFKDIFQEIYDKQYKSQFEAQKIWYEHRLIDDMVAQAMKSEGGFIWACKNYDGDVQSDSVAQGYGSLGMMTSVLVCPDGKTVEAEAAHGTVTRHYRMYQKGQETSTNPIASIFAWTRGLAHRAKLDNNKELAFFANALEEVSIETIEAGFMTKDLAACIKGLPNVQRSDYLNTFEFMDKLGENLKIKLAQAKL
GASC1 inh: KDM4C (human) demethylase inhibition | Q9H3R0 | GST-KDM4C 2-372, H3K9me3 peptide, LANCE TR-FRET | inhibition, % at 12.5 µM | AID 720574 | actives 0.15% (n = 96,000);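 active = mean replicate inhibition above about 25%, with at least 55% of replicates also reaching it, limit read from the data, passing the limit was not always enough; inconclusive = only one of those two conditions met; inactive = neither condition met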
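Material: N-terminal GST-fused human GASC-1 (KDM4C) fragment, residues 2-372. Input: 10 nM enzyme. Incubation: enzyme reaction 30 min, then detection 60 min, both room temperature. Doses: one test concentration per compound. Read-out basis: inhibition from TR-FRET ratio decrease. Detection: LANCE TR-FRET, excitation 340 nm, emissions 618 and 671 nm.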
T cruzi growth-1: inhibitors of T. cruzi proliferation. T. cruzi beta-gal in NIH3T3, GalScreen luminescence, 90 h. inhibition, % at 8.34 µM. actives 5.9% (n = 77,000). AID 624255;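 active = mean inhibition above about 93%, with at least 55% of replicates each passing it, limit read from the data, passing the limit was not always enough; inconclusive = only one of those two conditions holds; inactive = neither condition holds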
T cruzi growth-2: Trypanosoma cruzi proliferation inhibition; shares compounds with T cruzi growth-1; T. cruzi beta-gal in NIH3T3, GalScreen luminescence, 90 h; inhibition, % at 8.35 µM; actives 72% (n = 5,600); AID 651739;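 active = mean replicate inhibition above about 95% and at least 55% of replicates individually reaching it, limit read from the data; inconclusive = only one of the two criteria is met; inactive = neither criterion is met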
T cruzi growth-3: inhibitors of T. cruzi proliferation; shares compounds with T cruzi growth-1; inhibition, % at 2.09 µM; actives 21% (n = 5,600); T. cruzi beta-gal in NIH3T3, GalScreen luminescence, 90 h;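 active = mean inhibition above about 95%, with at least 55% of replicates also reaching it, limit read from the data; inconclusive = meets just one of the two conditions; inactive = meets neither condition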
3T3 cytotox: kills mouse NIH/3T3 fibroblasts; shares compounds with T cruzi growth-1; NIH/3T3 viability, CellTiter-Glo ATP luminescence, 90 h; cytotoxicity (signal decrease), % at 8.35 µM; actives 14% (n = 5,600); AID 651742;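 active = mean signal decrease across replicates above about 35% based on untreated-well scatter, with enough replicates individually passing, limit read from the data; inconclusive = no rule stated though some were filed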
NIH3T3 tox 2: cytotoxicity in mouse NIH/3T3 fibroblasts; shares compounds with T cruzi growth-1; NIH/3T3 viability, CellTiter-Glo ATP luminescence, 90 h; inhibition, % at 24.9 µM; actives 56% (n = 5,600); AID 651744;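 active = mean loss of cell viability signal at or above a set limit, and enough replicates individually reaching it; inconclusive = meets only the mean limit or only the replicate share; inactive = meets neither condition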
Large screens that a line does not name were inactive (follow-up assays come after a bar, where shown).

C[C@H](CO)N1C[C@H](C)[C@H](CN(C)Cc2ccc(C(F)(F)F)cc2)OCCCC[C@H](C)Oc2ccc(NC(=O)Nc3ccc4c(c3)OCO4)cc2C1=O	none
COc1ccc(NC(=O)N2CCCCN3[C@H](CO)[C@H](c4ccc(-c5ccccc5F)cc4)[C@H]3C2)cc1	none (no result: IDH1 mut inh)
Cc1ccc(S(=O)(=O)NN2C(=O)S/C(=C/c3ccccc3)C2=S)cc1	none (no result: GASC1 inh, T cruzi growth-1)
C=CCn1c(SCC(=O)O)nnc1-c1ccncc1	none (no result: GASC1 inh, T cruzi growth-1)
COc1cc2c(c(N)c1OC)C(=O)/C(=C/c1cc(C)c(O)c(C)c1)C2	none (no result: GASC1 inh, T cruzi growth-1)
C[C@H]1CCCCO[C@@H](CN(C)Cc2ccc(C(=O)O)cc2)[C@@H](C)CN([C@@H](C)CO)C(=O)c2cc(N(C)C)ccc2O1	none
CC=Cc1ccc2n(c1=O)C[C@H]1[C@H](CO)[C@@H](C(=O)NCc3ccccc3)[C@@H]2N1C (mixture of isomers)	T cruzi growth-1 96.3 (no result: IDH1 mut inh) | T cruzi growth-2 inactive | T cruzi growth-3 inactive | 3T3 cytotox inactive | NIH3T3 tox 2 inactive
COc1cccc(-c2ccc3c(c2)[C@@H]2[C@@H](CCN2C(=O)Cc2ccccc2)[C@@H](CO)N3)c1	none (no result: IDH1 mut inh)
Cc1cc(C)c(NC(=O)CSc2nnc(-c3ccccc3Cl)n2C)c(C)c1	none (no result: GASC1 inh, T cruzi growth-1)
CC(C)NC(=O)N(C)C[C@H]1OCCCC[C@H](C)Oc2ccc(NC(=O)Nc3ccccc3)cc2C(=O)N([C@H](C)CO)C[C@@H]1C	none
O=C(CSc1nnnn1-c1ccccc1)Nc1cc(Cl)cc(Cl)c1	none (no result: GASC1 inh, T cruzi growth-1)
O=C(CSc1nnc(-c2cccc(Cl)c2)n1-c1ccccc1)Nc1ccccc1-c1ccccc1	none (no result: GASC1 inh, T cruzi growth-1)
C[C@@H]1CCCCO[C@H](CN(C)Cc2ccc(C(F)(F)F)cc2)[C@H](C)CN([C@H](C)CO)C(=O)c2cc(NC(=O)Nc3ccc(C(F)(F)F)cc3)ccc2O1	none (no result: IDH1 mut inh)
Cc1ccc(S(=O)(=O)N(C)C[C@@H]2Oc3ncc(-c4cccc(C(F)(F)F)c4)cc3C(=O)N([C@H](C)CO)C[C@@H]2C)cc1	T cruzi growth-1 125.7 | T cruzi growth-2 106.5 | T cruzi growth-3 inactive | 3T3 cytotox 48.3 | NIH3T3 tox 2 43.1
N#C[C@H]1[C@@H](c2ccccc2)[C@H](CO)N1C(=O)c1cc(Cl)cc(Cl)c1	T cruzi growth-1 inconclusive (no result: IDH1 mut inh) | T cruzi growth-2 inconclusive | T cruzi growth-3 inactive | 3T3 cytotox inactive | NIH3T3 tox 2 inactive
CC(C)NC(=O)N(C)C[C@H]1Oc2cc(C#Cc3ccccn3)ccc2S(=O)(=O)N([C@H](C)CO)C[C@H]1C	T cruzi growth-1 111 | T cruzi growth-2 99 | T cruzi growth-3 inactive | 3T3 cytotox inactive | NIH3T3 tox 2 40
Cc1ccccc1-c1ccc([C@H]2[C@H]3CN(C(=O)NC4CCCC4)CCCCN3[C@H]2CO)cc1	T cruzi growth-1 112 (no result: IDH1 mut inh) | T cruzi growth-2 105 | T cruzi growth-3 inactive | 3T3 cytotox inactive | NIH3T3 tox 2 55
CC(=O)c1cccc(NC(=O)Cc2ccccc2[N+](=O)[O-])c1	none (no result: GASC1 inh, T cruzi growth-1)
COc1ccc(-c2ccc3c(c2)[C@@H]2[C@@H](CCN2C(=O)CN2CCOCC2)[C@@H](CO)N3)cc1	none (no result: IDH1 mut inh)
CCC(=O)N(C)C[C@@H]1Oc2cc(C#CCN(C)C)ccc2S(=O)(=O)N([C@H](C)CO)C[C@@H]1C	none
COc1ccc(S(=O)(=O)Nc2cccc3c2O[C@@H](CN(C)Cc2ccc(C(=O)O)cc2)[C@H](C)CN([C@@H](C)CO)C3=O)cc1	T cruzi growth-1 105 | T cruzi growth-2 inactive | T cruzi growth-3 inactive | 3T3 cytotox inactive | NIH3T3 tox 2 inactive
CC(=O)NC(c1cccc([N+](=O)[O-])c1)c1c(O)ccc2ccccc12 (stereo unspecified)	none (no result: GASC1 inh, T cruzi growth-1)
COc1ccc(NC(=O)Nc2ccc3c(c2)C(=O)N([C@H](C)CO)C[C@@H](C)[C@H](CN(C)S(=O)(=O)c2ccc(Cl)cc2)OCCCC[C@H](C)O3)cc1	T cruzi growth-1 104 (no result: IDH1 mut inh) | T cruzi growth-2 110 | T cruzi growth-3 102 | 3T3 cytotox inactive | NIH3T3 tox 2 inactive
C=CCn1c(-c2ccccc2)nn(CCC#N)c1=S	none (no result: GASC1 inh, T cruzi growth-1)
N#C[C@@H]1[C@H](c2ccccc2)[C@@H](CO)N1C(=O)c1cc(Cl)cc(Cl)c1	none (no result: IDH1 mut inh)
O=C(C[C@H]1CC[C@@H]2[C@H](COC[C@H](O)CN2S(=O)(=O)c2ccc(Cl)cc2)O1)NCc1ccc(Cl)c(Cl)c1	none (no result: IDH1 mut inh)
Nc1cc(=O)[nH]c(SCC(=O)Nc2ccc(F)cc2)n1	none (no result: GASC1 inh, T cruzi growth-1)

From PubChem
